Source: PubChem BioAssay
HUVEC prolif 384: inhibitors of human endothelial cell proliferation | viability, % at 10 µM (by protocol) | HUVEC proliferation, CellTiter-Glo luminescence, 72 h; stronger effect = lower value | 1.1% of 86,000 active;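 active = viability at or below 30%; inactive = viability above 30%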;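 note: 100% = median luminescence of DMSO-only cell control wells on each plate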
ERa SRC1 inh: blocks coactivator binding to human estrogen receptor alpha; TR-FRET ER-alpha LBD / SRC-1 peptide, estradiol-bound; P03372; 1.7% of 86,000 active; inhibition, % at 25.6 µM; in the data active = inhibition above about 50%;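 note: 0% = receptor plus peptide control and 100% = peptide only without receptor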
ERa SRC1 pot: ER-alpha (human) coactivator binding potentiation; P03372; TR-FRET ERalpha-LBD/SRC-Cy5 coactivator binding, 2 h; 100 = basal binding, no effect; coactivator binding (% of control), % at 25.6 µM; 1.3% of 86,000 active; AID 639; in the data active = activity above about 200%;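 note: binding measured in presence of low estradiol as agonist stimulus; 0% = peptide alone without receptor and 100% = receptor with peptide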
Fibroblast inh: blocks proliferation of human lung fibroblasts. LL 47 human lung fibroblast viability, ATP luminescence; stronger effect = lower value. viability, % at 10 µM. 1.1% of 85,000 active. AID 719;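 active = viability at or below 50% in the single dose screen; inactive = viability above 50%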;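 note: compound exposure lasted 72 h before the ATP readout; 100% = median luminescence of untreated cell-only wells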
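Test system: LL 47 human lung fibroblasts / Quantity: 1,150 cells in each well / Medium: IMEM growth medium with 15% fetal bovine serum / Incubation: 72 h compound exposure at 37 °C after overnight plating / Detection: CellTiter-Glo luminescence measuring cellular ATP / Read-out: % viability versus median cells-only luminescence / Benchmarks: cell-only wells, no compound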
ERb coact inh: ER-beta (human) coactivator binding inhibition. TR-FRET ER-beta LBD / SRC1-Cy5 peptide binding; receptor agonist-loaded with 1 µM estradiol. 1.3% of 86,000 active. AID 633. inhibition, % at 25.6 µM;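 active = compounds whose percent inhibition of the receptor-coactivator binding signal exceeds about 50% in the single-dose screen, limit read from the data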;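 note: 0% = receptor plus peptide wells without compound and 100% = peptide-only wells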
Target sequence (Q92731 whole entry, looked up, the tested form may be a part): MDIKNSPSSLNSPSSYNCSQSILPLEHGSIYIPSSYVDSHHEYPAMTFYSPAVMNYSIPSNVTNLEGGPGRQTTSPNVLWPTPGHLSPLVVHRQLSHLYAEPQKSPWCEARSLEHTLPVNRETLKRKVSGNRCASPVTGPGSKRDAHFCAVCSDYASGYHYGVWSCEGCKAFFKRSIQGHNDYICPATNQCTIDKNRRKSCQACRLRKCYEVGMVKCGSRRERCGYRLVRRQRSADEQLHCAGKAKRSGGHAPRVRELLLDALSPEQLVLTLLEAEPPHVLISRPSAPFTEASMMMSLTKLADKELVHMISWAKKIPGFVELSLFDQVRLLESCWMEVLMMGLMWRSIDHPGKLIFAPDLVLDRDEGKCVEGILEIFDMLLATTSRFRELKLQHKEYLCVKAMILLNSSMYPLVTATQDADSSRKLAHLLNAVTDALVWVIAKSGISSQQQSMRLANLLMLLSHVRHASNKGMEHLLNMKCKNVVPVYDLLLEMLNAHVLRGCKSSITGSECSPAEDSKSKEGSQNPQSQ
H69AR inhibit: growth inhibitors of human H69AR lung tumor cells. H69AR lung tumor viability, ATP luminescence, 72 h; stronger effect = lower value. viability, % at 10 µM. 6% of 85,000 active. AID 598;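 active = viability at or below 40%; inactive = viability above 40%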;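 note: multidrug resistant small cell line overexpressing MRP-1 efflux transporter; 100% = mean luminescence of untreated control wells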
An asterisk follows results filed as active; x = not tested or not shown; [ ] = another dose, or the depositor's remark. An excerpt weighted towards active compounds, which were near 9.2% of everything screened.

SMILES	HUVEC prolif 384	ERa SRC1 inh	ERa SRC1 pot	Fibroblast inh	ERb coact inh	H69AR inhibit
CCOC(=O)C1CCCN(Cc2ccc(OCC)cc2)C1 (configuration not stated)	92	-10	97	89	0	89
CCSc1nnc(NC(=O)c2ccccn2)s1	45	10	92	x	-4	18*
CCOC(=O)c1c(C)[nH]c(C(=O)COC(=O)c2ccc(N3CCCC3=O)cc2)c1C	103	51*[fluorescence artefact?]	218*[fluorescence artefact?]	100	34	87
COc1ccccc1C1CC(c2ccc(Cl)cc2)Nc2ncnn21 (configuration not stated)	92	-22	91	91	-3	77
Cc1cc(Cl)ccc1OCc1nc(-c2ccc(O)cc2)n[nH]1	72	-14	101	111	-16	22*
COc1nnc(-c2ccc(C(=O)N3C[C@@H]4C[C@H](C3)c3cccc(=O)n3C4)cc2)c2ccccc12	98	29	340*	103	16	88
CC(=O)N(C)c1nnc(-c2ccccn2)s1	99	-10	106	101	-10	94
Cc1cccc(C(=O)Nc2sc3c(c2C#N)CCCCC3)c1	71	3	92	99	-6	58
COc1ccccc1/C=N/NC(=Nc1ccc(C)cc1)c1nc2ccccc2s1	86	-3	109	77	-13	44
CC12COC3(C(=O)N4CCN(c5ccccn5)CC4)CC1CCC32C (configuration not stated)	95	-3	106	x	-4	93
CC(CCO)Nc1nc2c(c(=O)n(C)c(=O)n2C)n1Cc1cccc(Br)c1 (configuration not stated)	97	0	97	104	-6	97
CSc1ccc(S(=O)(=O)Nc2ccc3c(c2)OCCO3)cc1	107	-3	86	105	-3	95
Cc1ccc(C2NC(=O)NC(O)(C(F)(F)F)C2C(=O)c2cccs2)o1 (configuration not stated)	17*	-16	115	98	2	104
O=C(Oc1cccc(-n2cnnn2)c1)C1CCCCC1	90	-6	117	91	-7	92
CCCC1CCc2c(sc(NC(=O)OCC)c2C#N)C1 (configuration not stated)	56	0	128	84	-5	28*
COc1ccccc1CNC(=O)c1cnccn1	105	61*[fluorescence artefact?]	94	98	37	107
CCOC(=O)c1nnc(-c2ccc(C)cc2)nc1Sc1ccc(Cl)cc1	69	-9	136	74	11	3.3*
O=C(CSc1n[nH]c(-c2ccco2)n1)Nc1sc2c(c1C(=O)Nc1ccccc1)CCCC2	84	51*	78	103	35	73
O=C(CSc1nnc(Cc2cccs2)n1-c1ccc(Cl)cc1)NCc1ccc2c(c1)OCO2	96	-3	87	99	6	94
CCC(Sc1nc2cc3c(cc2c(=O)n1Cc1ccco1)OCO3)C(=O)NCCOC (configuration not stated)	109	12	105	97	10	88
CCCc1nnc(NC(=O)CCC(=O)Nc2ccc(F)cc2)s1	99	-9	106	97	-8	94
O=C(Cc1ccc(S(=O)(=O)N2CCCC2)s1)N1CCOCC1	105	28	63	103	45	102
Cc1cc(C)c2cc(CN(CCN3CCCC3)C(=O)Nc3ccc(F)cc3)c(=O)[nH]c2c1	55	11	101	94	-14	75
CCN(CC)C1=CC(=O)OC12CCCCC2	98	-37	72	98	62*	99
CCOC(=O)c1cc2sccc2n1CC(=O)O	103	7	79	103	15	90
SMILES	HUVEC prolif 384	ERa SRC1 inh	ERa SRC1 pot	Fibroblast inh	ERb coact inh	H69AR inhibit
Cc1nn(C)c(C)c1CN(C)C(=O)c1cnn2c1NC(c1ccccc1)CC2C(F)(F)F (configuration not stated)	103	4	100	110	56*	77
CCOc1ccccc1N1CCN(CC(O)COc2ccc3c(C)cc(=O)oc3c2)CC1 (configuration not stated)	85	-2	88	97	-1	99
O=C(c1cccc2ccccc12)n1nnc2ccccc21	66	13	110	99	5	6.5*
Cc1cccc(NC(=O)CSc2nnc(-c3ccc(S(=O)(=O)N4CCOCC4)cc3)n2C)c1	96	-7	104	92	3	83
OCCNc1nc(SCc2ccccc2)nc2sc3c(c12)CCC3	66	4	87	76	6	63
C/C(N)=C(/C#N)C(=O)CSc1nnnn1-c1ccccc1	87	85*[fluorescence artefact?]	7	89	90*[fluorescence artefact?]	85
O=C(CCn1nc(-c2ccc(Cl)cc2)ccc1=O)NCCCN1CCCCCC1	96	74*[fluorescence artefact?]	99	102	31	85
COc1ccc(OC)c(C2CC(=O)c3c([nH]c(C(=O)OC(C)C)c3C)C2)c1 (configuration not stated)	31	31	139	56	26	28*
CC(C)CCN1C(=O)c2ccc(C(=O)OCn3nnc4ccccc4c3=O)cc2C1=O	92	2	116	103	-2	97
Cc1ccc(OCCOCCn2ccnc2)c(Br)c1	90	-10	96	90	1	98
CC1=Nc2ccccc2/C1=C/c1sc(=N)n(-c2nccs2)c1O	52	24	56	52	9	2.9*
O=C(COc1ccc(S(=O)(=O)N2CCOCC2)cc1)Nc1ccc(Cl)c(C(F)(F)F)c1	52	-7	92	59	-4	25*
CN(C)c1ccc(NC(=O)CSc2nc(N)c(C(=O)Nc3ccc(N(C)C)cc3)s2)cc1	94	15	65	88	13	83
CNS(=O)(=O)c1cccc(C(=O)OC2CCCCC2=O)c1 (configuration not stated)	92	6	130	100	4	92
Cn1c2c(c(=O)n(C)c1=O)C(c1cccc(Br)c1)C1C(=O)c3ccccc3C1=N2 (configuration not stated)	79	0	111	101	1	41
C=CCn1c(SCc2nc3ccccc3c(=O)[nH]2)nc2ccccc2c1=O	73	5	141	86	5	5.6*
COCCNC(=O)C1CC(=O)N(c2ccc(F)c(Cl)c2)C1 (configuration not stated)	89	-4	105	107	4	97
O=C(Nc1nc(-c2ccccn2)cs1)c1ccc(Cl)s1	28*	-3	93	28*	-5	2.9*
N#Cc1c(SCC(N)=O)nsc1SCc1ccc(Cl)cc1	70	1	79	86	0	84
CCOC(=O)COc1ccc(S(=O)(=O)NCCC2=CCCCC2)cc1	4.4*	-9	110	93	-11	92
CCOC(=O)/C(=N\Nc1ccc(OC)cc1)c1csc(Nc2ccccc2)n1	84	6	86	108	50	24*
O=c1cc(-c2ccco2)oc2c1ccc1ccccc12	65	51*[fluorescence artefact?]	327*	88	52*[fluorescence artefact?]	79
CCN(CC)Cc1c(O)ccc2c([N+](=O)[O-])c(C)n(-c3ccc(OC)cc3)c12	64	-40	85	93	-1	39*
